Published values from different studies.
Target: Serine/threonine-protein kinase 25 (STK25, Homo sapiens, UniProt O00506)

| SMILES | observed | method | tested at | remaining binding [%] |
| --- | --- | --- | --- | --- |
| N[C@H]1CCN(c2nccc(-c3cnn4ncccc34)n2)C1 | binding | – | 1 µM | 100 |
| O=C(c1ccc(Nc2ncc(Cl)c(-c3cc4ccccc4s3)n2)cc1)N1CCC(N2CCCC2)CC1 | binding | competition with immobilised ligand | 1 µM | 32 |
| N#CC1(c2ccccn2)CCN(Cc2cc(C(=O)N3CCCC3)c(=O)n3ccccc23)CC1 | cell-free assay | competition with immobilised ligand | 1 µM | 97 |
| C[C@H]1CCN(c2nccc(-c3cnn4ncccc34)n2)C1 | binding | – | 1 µM | 100 |
| COc1cnc(Nc2cccc(S(N)(=O)=O)c2)nc1N1CCN(c2ccccc2)CC1 | binding | competition with immobilised ligand | 1 µM | 100 |
| c1ccc(N2CCN(Cc3nc4ccccc4[nH]3)CC2)nc1 | binding | competition with immobilised ligand | 1 µM | 94 |
| O=C(c1ccc(Nc2ncc(Cl)c(-c3ccc(Cl)s3)n2)cc1)N1CCC(N2CCCC2)CC1 | binding | competition with immobilised ligand | 1 µM | 22 |
| C=CC(=O)N1CCC(C(=O)NCC(=O)N2CCN(c3nc(-c4cnc(N)nc4C(F)F)nc(N4CCOCC4)n3)CC2)CC1 | binding | competition with immobilised ligand | 1 µM | 96 |
| COc1cnc(Nc2cccc(S(N)(=O)=O)c2)nc1N1CCN(c2ccccc2)C(=O)C1 | binding | competition with immobilised ligand | 1 µM | 100 |
| CCC(=O)N[C@H]1CC[C@@H](C(=O)N(C)c2ccc(-c3nc4ccccc4o3)cc2)C1 | cell-free assay | competition with immobilised ligand | 1 µM | 100 |
| Cc1cnc(Nc2ccc(C(=O)N3CCC(N4CCCC4)CC3)cc2)nc1-c1cc2ccccc2s1 | binding | competition with immobilised ligand | 1 µM | 21 |
| c1cncc(-c2cccc(Nc3nccc(NC4CCCCC4)n3)c2)c1 | binding | competition with immobilised ligand | 10 µM | 100 |
| Cc1cnn2ncc(-c3ccnc(N(C)C)n3)c2c1 | binding | – | 1 µM | 100 |
| CCCOc1ccc([C@H]2[C@H](C(=O)O)[C@@H](c3ccc4c(c3)OCO4)CN2CC(=O)Nc2c(CC)cccc2CC)cc1 | cell-free assay | competition with immobilised ligand | 1 µM | 100 |
| c1cnn2ncc(-c3ccnc(N4CCC45COC5)n3)c2c1 | binding | – | 1 µM | 100 |
| O=C(Nc1c[nH]nc1C(=O)NC1CCNCC1)c1cc(F)cc(F)c1 | binding | competition with immobilised ligand | 1 µM | 85 |
| CC(=O)C1=C(C)N(c2cccc(C(F)(F)F)c2)C(=O)N[C@@H]1c1ccc(C#N)nc1 | cell-free assay | competition with immobilised ligand | 1 µM | 89.9 |
| COc1ccnn2ncc(-c3ccnc(N(C)C)n3)c12 | binding | – | 1 µM | 100 |
| CN([C@@H]1CCc2c(CC(=O)O)c3cc(S(C)(=O)=O)ccc3n2C1)S(=O)(=O)c1ccc(F)cc1 | cell-free assay | competition with immobilised ligand | 1 µM | 100 |
| CN(C)c1nccc(-c2cnn3ncccc23)n1 | binding | – | 1 µM | 90 |
